ChEMBL document CHEMBL3808334, “Synthesis and in vitro evaluation of novel triazine analogues as anticancer agents and their interaction studies with bovine serum albumin” (Eur J Med Chem, 2016)

Tests used:
U-251 [1] = experiment: Growth inhibition of human U251 cells assessed as cell growth at 10^-5 M incubated for 48 hrs by sulforhodamine B assay; format: functional; conditions: U-251, 48 h, read-out: Activity
Malme-3M = experiment: Growth inhibition of human MALME-3M cells assessed as cell growth at 10^-5 M incubated for 48 hrs by sulforhodamine B assay; format: functional; conditions: read-out: Activity
NCI-H522 = experiment: Growth inhibition of human NCI-H522 cells assessed as cell growth at 10^-6 M incubated for 48 hrs by sulforhodamine B assay; format: functional; conditions: NCI-H522, 48 h, read-out: Activity
[2] = Growth inhibition of human SF539 cells assessed as cell growth at 10^-8 M incubated for 48 hrs by sulforhodamine B assay; format: functional; conditions: SF-539, 48 h, read-out: Activity
K562 = experiment: Growth inhibition of human K562 cells incubated for 48 hrs by sulforhodamine B assay; format: functional; conditions: K562, 48 h
Procedure, shortened: (§1)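 Cells were plated at 5,000–40,000 per well according to doubling time and preincubated 24 h at 37 °C in 5% CO2; time-zero plates were then TCA-fixed. Five concentrations (10-fold or ½-log dilutions, DMSO stock) were incubated 48 h. Cells were TCA-fixed, stained with 0.4% SRB and read at 515 nm. GI50 was taken where [(Ti−Tz)/(C−Tz)]×100 = 50.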

[3] = Growth inhibition of human SF295 cells assessed as cell growth at 10^-7 M incubated for 48 hrs by sulforhodamine B assay; format: functional; conditions: SF-295, 48 h, read-out: Activity
[4] = Growth inhibition of human UO31 cells assessed as cell growth at 10^-8 M incubated for 48 hrs by sulforhodamine B assay; format: functional; conditions: UO-31, 48 h, read-out: Activity
[5] = Growth inhibition of human HCT116 cells assessed as cell growth at 10^-7 M incubated for 48 hrs by sulforhodamine B assay; format: functional; conditions: HCT-116, 48 h, read-out: Activity
Procedure, shortened: (§2)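 Cells seeded at 5,000–40,000/well according to doubling time and preincubated 24 h at 37 °C, 5% CO2. Time-zero plates were TCA-fixed. DMSO concentrate was diluted in medium with 50 µg/ml gentamicin to give five concentrations (10-fold or ½ log steps), then exposed 48 h. Cells were TCA-fixed, stained with 0.4% SRB and read at 515 nm. Percent growth was taken against time-zero and control; GI50, TGI and LC50 derived.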

Albumin = Albumin (Bos taurus, UniProt P02769); experiment: Binding affinity to bovine serum albumin assessed as binding constant in absorption spectra by Benesie-Hildebrand plot analysis; format: ADME; conditions: cattle, isolated protein
Procedure, shortened: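 BSA, 10 µM, in 0.1 M phosphate buffer pH 7.4, titrated with compound (0–20 µM per the figure; diluted from 10⁻³ mol L⁻¹ DMSO stocks). Run at 300 K in a 1 cm quartz cell. UV spectra taken 200–800 nm after 5 min equilibration; fluorescence excited at 280 nm, emission 351 nm, slit 10 nm. K is the intercept/slope ratio of a linear fit of 1/(A₀−A) or 1/(F₀−F) vs 1/[compound].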

KM12 = experiment: Growth inhibition of human KM12 cells assessed as cell growth at 10^-6 M incubated for 48 hrs by sulforhodamine B assay; format: functional; conditions: KM12, 48 h, read-out: Activity
MCF7 [6] = experiment: Growth inhibition of human MCF7 cells incubated for 48 hrs by sulforhodamine B assay; format: functional; conditions: MCF7, 48 h; procedure, shortened: as §1
786-0 = experiment: Growth inhibition of human 786-0 cells incubated for 48 hrs by sulforhodamine B assay; format: functional; conditions: 786-0, 48 h
Procedure, shortened: (§3)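 Five-dose assay: five concentrations from 10-fold or ½-log serial dilutions. Cells are plated at 5,000–40,000 per well according to doubling time, grown 24 h, then exposed 48 h at 37 °C, 5% CO₂. Fixed with cold 50% TCA (final addition) for 60 min at 4 °C and stained with 0.4% SRB in 1% acetic acid. Bound dye is solubilized in 10 mM Tris base and read at 515 nm. GI₅₀ is where [(Ti−Tz)/(C−Tz)]×100 = 50, with a time-zero plate as Tz.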

[7] = Growth inhibition of human SF295 cells assessed as cell growth at 10 uM incubated for 48 hrs by sulforhodamine B assay; format: functional; conditions: SF-295, 48 h, read-out: Activity
[8] = Growth inhibition of human DU145 cells assessed as cell growth at 10^-6 M incubated for 48 hrs by sulforhodamine B assay; format: functional; conditions: DU-145, 48 h, read-out: Activity; procedure, shortened: as §2
[9] = Growth inhibition of human OVCAR8 cells assessed as cell growth at 10^-5 M incubated for 48 hrs by sulforhodamine B assay; format: functional; conditions: OVCAR-8, 48 h, read-out: Activity
[10] = Growth inhibition of human SW620 cells assessed as cell growth at 10^-5 M incubated for 48 hrs by sulforhodamine B assay; format: functional; conditions: SW-620, 48 h, read-out: Activity
MDA-MB-435 = experiment: Growth inhibition of human MDA-MB-435 cells assessed as cell growth at 10^-4 M incubated for 48 hrs by sulforhodamine B assay; format: functional; conditions: MDA-MB-435, 48 h, read-out: Activity
[11] = Growth inhibition of human Hs 578T cells assessed as cell growth at 10^-7 M incubated for 48 hrs by sulforhodamine B assay; format: functional; conditions: read-out: Activity
[12] = Growth inhibition of human SF268 cells assessed as cell growth at 10^-8 M incubated for 48 hrs by sulforhodamine B assay; format: functional; conditions: SF-268, 48 h, read-out: Activity
U-251 [13] = experiment: Growth inhibition of human U251 cells assessed as cell growth at 10 uM incubated for 48 hrs by sulforhodamine B assay; format: functional; conditions: U-251, 48 h, read-out: Activity
SR = experiment: Growth inhibition of human SR cells assessed as cell growth at 10^-8 M incubated for 48 hrs by sulforhodamine B assay; format: functional; conditions: read-out: Activity
[14] = Growth inhibition of human LOXIMVI cells incubated for 48 hrs by sulforhodamine B assay; format: functional; conditions: LOX IMVI; procedure, shortened: as §1
[15] = Growth inhibition of human CNS cancer cells incubated for 48 hrs by sulforhodamine B assay; format: functional; conditions: Cancer cell lines; for CC50: read-out: LC50 (the source's name); procedure, shortened: as §3
MCF7 [16] = experiment: Growth inhibition of human MCF7 cells assessed as cell growth at 10^-5 M incubated for 48 hrs by sulforhodamine B assay; format: functional; conditions: MCF7, 48 h, read-out: Activity
EKVX = experiment: Growth inhibition of human EKVX cells assessed as cell growth at 10^-5 M incubated for 48 hrs by sulforhodamine B assay; format: functional; conditions: read-out: Activity; procedure, shortened: as §2
[17] = read-out: LC50 (the source's name)
[18] = read-out: pLC50 (the source's name) (converted)

Albumin, sequence (P02769 whole entry): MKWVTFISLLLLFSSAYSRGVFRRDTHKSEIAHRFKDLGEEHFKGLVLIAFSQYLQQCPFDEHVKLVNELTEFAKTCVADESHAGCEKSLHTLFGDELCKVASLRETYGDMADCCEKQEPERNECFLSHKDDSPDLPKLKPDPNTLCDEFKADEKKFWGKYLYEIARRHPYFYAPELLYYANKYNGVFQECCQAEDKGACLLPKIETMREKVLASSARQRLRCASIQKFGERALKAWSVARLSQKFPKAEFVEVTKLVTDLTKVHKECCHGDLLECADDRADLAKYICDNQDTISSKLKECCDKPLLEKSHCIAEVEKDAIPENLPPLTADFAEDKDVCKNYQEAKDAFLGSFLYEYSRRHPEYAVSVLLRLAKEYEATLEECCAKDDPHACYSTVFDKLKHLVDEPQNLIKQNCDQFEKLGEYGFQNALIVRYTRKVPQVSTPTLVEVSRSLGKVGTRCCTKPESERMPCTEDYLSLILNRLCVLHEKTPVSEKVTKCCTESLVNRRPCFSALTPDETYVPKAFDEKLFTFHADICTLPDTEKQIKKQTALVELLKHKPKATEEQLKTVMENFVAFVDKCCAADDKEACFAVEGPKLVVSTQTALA

Clc1ccc(-c2nc(Nc3ccc(-c4nc5ccccc5[nH]4)cc3)nc(N3CCOCC3)n2)cc1
growth at 10 µM (U-251 [1]): -92%
growth at 10 µM (Malme-3M): -78%
growth at 1 µM (NCI-H522): 77%
growth at 0.01 µM [2]: 98%
GI50 (K562; read-out: GI50): 186 nM
TGI (K562; read-out: TGI): 391 nM
GI50 (K562; read-out: pGI50 (converted)): 186 nM
TGI (K562; read-out: pTGI (converted)): 389 nM
growth at 0.1 µM [3]: 91%
growth at 0.01 µM [4]: 79%
growth at 0.1 µM [5]: 93%
K (Albumin): 1 ×10⁵ /M
growth at 1 µM (KM12): 14%
GI50 (MCF7 [6]; read-out: GI50): 194 nM
TGI (MCF7 [6]; read-out: TGI): 490 nM
GI50 (MCF7 [6]; read-out: pGI50 (converted)): 195 nM
TGI (MCF7 [6]; read-out: pTGI (converted)): 490 nM
GI50 (786-0; read-out: GI50): 177 nM
TGI (786-0; read-out: TGI): 348 nM
GI50 (786-0; read-out: pGI50 (converted)): 178 nM
TGI (786-0; read-out: pTGI (converted)): 347 nM
growth at 10 µM [7]: -94.4%
growth at 1 µM [8]: 26%
growth at 10 µM [9]: -79%
growth at 10 µM [10]: -79%
growth at 100 µM (MDA-MB-435): -49%
growth at 0.1 µM [11]: 87%
growth at 0.01 µM [12]: 98%
growth at 10 µM (U-251 [13]): -93%
growth at 0.01 µM (SR): 103%
GI50 ([14]; read-out: GI50): 189 nM
GI50 ([14]; read-out: pGI50 (converted)): 191 nM
GI50 [15]: 770 nM
TGI [15]: 1920 nM
CC50 [15]: > 100000 nM
growth at 10 µM (MCF7 [16]): -66%
growth at 10 µM (EKVX): -80%

c1ccc2[nH]c(-c3ccc(Nc4nc(N5CCCCC5)nc(N5CCOCC5)n4)cc3)nc2c1
growth at 10 µM (Malme-3M): -80%
growth at 1 µM (NCI-H522): 94%
growth at 0.01 µM [2]: 99%
GI50 (K562; read-out: GI50): 2840 nM
CC50 (K562; [17]): > 100000 nM
GI50 (K562; read-out: pGI50 (converted)): 2820 nM
CC50 (K562; [18]): > 100000 nM
growth at 0.1 µM [3]: 94%
growth at 0.01 µM [4]: 85%
growth at 0.1 µM [5]: 94%
K (Albumin): 9.7 ×10⁴ /M
growth at 1 µM (KM12): 93%
GI50 (MCF7 [6]; read-out: GI50): 2400 nM
CC50 (MCF7 [6]; [17]): > 100000 nM
TGI (MCF7 [6]; read-out: TGI): 7900 nM
GI50 (MCF7 [6]; read-out: pGI50 (converted)): 2400 nM
CC50 (MCF7 [6]; [18]): > 100000 nM
TGI (MCF7 [6]; read-out: pTGI (converted)): 7940 nM
GI50 (786-0; read-out: GI50): 1540 nM
CC50 (786-0; [17]): 6680 nM
TGI (786-0; read-out: TGI): 3210 nM
GI50 (786-0; read-out: pGI50 (converted)): 1550 nM
CC50 (786-0; [18]): 6610 nM
TGI (786-0; read-out: pTGI (converted)): 3240 nM
growth at 10 µM [7]: -51.4%
growth at 1 µM [8]: 96%
growth at 10 µM [9]: 9%
growth at 10 µM [10]: -29%
growth at 100 µM (MDA-MB-435): -29%
growth at 0.1 µM [11]: 94%
growth at 0.01 µM [12]: 96%
growth at 10 µM (U-251 [13]): 8.02%
growth at 0.01 µM (SR): 95%
GI50 ([14]; read-out: GI50): 1750 nM
CC50 [14, 17]: 7310 nM
TGI ([14]; read-out: TGI): 3580 nM
GI50 ([14]; read-out: pGI50 (converted)): 1740 nM
CC50 [14, 18]: 7240 nM
TGI ([14]; read-out: pTGI (converted)): 3550 nM
GI50 [15]: 2540 nM
TGI [15]: 23200 nM
CC50 [15]: 46600 nM
growth at 10 µM (MCF7 [16]): -10%
growth at 10 µM (EKVX): 5%
